Several values for one entry are separate records, joined by “and”; a condition that tells them apart may be missing. Equal entries are not always repeated. Structures can show the parent of a compound that is named as a salt. Marks after values point to notes of the source that are not given here.

Series [1] concerns Cav1.2. Conditions: ref Wei et al., 2024; cited from earlier work.
Series [2] has as its target CaV1.4 (Homo sapiens, UniProt O60840). Format: cell-based. Conditions: for IC50: inhibition of ICa, Hill fit.
For the next series, the target named is CaV1.4 M1426A (Homo sapiens, UniProt O60840, M1426A). The experiment in a line: Whole-cell patch-clamp of ICa in HEK293T cells, CaV1.4 M1426A mutant. The series is classed as cell-based. In general terms: Patch clamp records ionic current or voltage across a cell membrane.
In a further series the target is CaV1.4 T1007Y (Homo sapiens, UniProt O60840, T1007Y). The experiment in a line: Whole-cell patch-clamp of ICa in HEK293T cells, CaV1.4 T1007Y mutant. The series is classed as cell-based.
The subject of the next series is CaV3 channels. Conditions: ref Xiang et al., 2011; cited from earlier work.
The next series deals with CaV1.4 M1004A (Homo sapiens, UniProt O60840, M1004A). The experiment in a line: Whole-cell patch-clamp of ICa in HEK293T cells, CaV1.4 M1004A mutant. Format: cell-based.
The next series has as its target CaV1.4 M1129A (Homo sapiens, UniProt O60840, M1129A). The experiment in a line: Whole-cell patch-clamp of ICa in HEK293T cells, CaV1.4 M1129A mutant. Format: cell-based.
For series [3], the target named is CaV1.2 (Oryctolagus cuniculus, UniProt P15381). The experiment in a line: Whole-cell patch-clamp of ICa in HEK293T cells transfected with CaV1.2. Conditions: CaV1.2 WT. Format: cell-based, rabbit.
In the next series the target is CaV1.2 V1063M (Oryctolagus cuniculus, UniProt P15381, V1063M). Put plainly: Whole-cell patch-clamp of ICa in HEK293T cells, CaV1.2 V1063M mutant. The series is classed as cell-based, rabbit.
The target of the next series is CaV3.2 (Homo sapiens, UniProt O95180). The experiment in a line: Whole-cell patch-clamp of Ca2+ currents. Format: cell-based. In outline:
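HEK293T cells co-transfected (Fugene 6) with CaV3.2 plus β2x13, α2δ-4 and eGFP; whole-cell recordings at room temperature 36–72 h later, 4–8 MΩ pipettes, 50–70% series-resistance compensation, P/−4 leak subtraction. Compound perfused in external solution (vehicle ≤1% DMSO); 0.1 Hz currents, steady-state % inhibition vs vehicle fitted by inhibitor–response regression (0–100 constrained). Boltzmann fits of I–V give Gmax, Vh, k, Vrev.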

Series [4] has as its system Cav1.4. Conditions: ref Koschak et al., 2003; cited from earlier work.
Series [5] relates to Cav1.4 ICa in mouse cones. The conditions noted are these: 5 μM, ref Davison et al., 2022; cited from earlier work.
The test system of another series is three CaV3 subtypes. The conditions noted are these: ref Tringham et al., 2012; cited from earlier work.
Setting [6] is: CaV3.2, inhibition of ICa, Hill fit, mean ± SEM.
Setting [7] is: CaV1.4, drug at 5 µM, Vhold −90 mV.
Setting [8] is: CaV3.2, drug at 100 nM, mean ± SEM or median.

CaV3.2, sequence (O95180 whole entry, the tested form may be a part): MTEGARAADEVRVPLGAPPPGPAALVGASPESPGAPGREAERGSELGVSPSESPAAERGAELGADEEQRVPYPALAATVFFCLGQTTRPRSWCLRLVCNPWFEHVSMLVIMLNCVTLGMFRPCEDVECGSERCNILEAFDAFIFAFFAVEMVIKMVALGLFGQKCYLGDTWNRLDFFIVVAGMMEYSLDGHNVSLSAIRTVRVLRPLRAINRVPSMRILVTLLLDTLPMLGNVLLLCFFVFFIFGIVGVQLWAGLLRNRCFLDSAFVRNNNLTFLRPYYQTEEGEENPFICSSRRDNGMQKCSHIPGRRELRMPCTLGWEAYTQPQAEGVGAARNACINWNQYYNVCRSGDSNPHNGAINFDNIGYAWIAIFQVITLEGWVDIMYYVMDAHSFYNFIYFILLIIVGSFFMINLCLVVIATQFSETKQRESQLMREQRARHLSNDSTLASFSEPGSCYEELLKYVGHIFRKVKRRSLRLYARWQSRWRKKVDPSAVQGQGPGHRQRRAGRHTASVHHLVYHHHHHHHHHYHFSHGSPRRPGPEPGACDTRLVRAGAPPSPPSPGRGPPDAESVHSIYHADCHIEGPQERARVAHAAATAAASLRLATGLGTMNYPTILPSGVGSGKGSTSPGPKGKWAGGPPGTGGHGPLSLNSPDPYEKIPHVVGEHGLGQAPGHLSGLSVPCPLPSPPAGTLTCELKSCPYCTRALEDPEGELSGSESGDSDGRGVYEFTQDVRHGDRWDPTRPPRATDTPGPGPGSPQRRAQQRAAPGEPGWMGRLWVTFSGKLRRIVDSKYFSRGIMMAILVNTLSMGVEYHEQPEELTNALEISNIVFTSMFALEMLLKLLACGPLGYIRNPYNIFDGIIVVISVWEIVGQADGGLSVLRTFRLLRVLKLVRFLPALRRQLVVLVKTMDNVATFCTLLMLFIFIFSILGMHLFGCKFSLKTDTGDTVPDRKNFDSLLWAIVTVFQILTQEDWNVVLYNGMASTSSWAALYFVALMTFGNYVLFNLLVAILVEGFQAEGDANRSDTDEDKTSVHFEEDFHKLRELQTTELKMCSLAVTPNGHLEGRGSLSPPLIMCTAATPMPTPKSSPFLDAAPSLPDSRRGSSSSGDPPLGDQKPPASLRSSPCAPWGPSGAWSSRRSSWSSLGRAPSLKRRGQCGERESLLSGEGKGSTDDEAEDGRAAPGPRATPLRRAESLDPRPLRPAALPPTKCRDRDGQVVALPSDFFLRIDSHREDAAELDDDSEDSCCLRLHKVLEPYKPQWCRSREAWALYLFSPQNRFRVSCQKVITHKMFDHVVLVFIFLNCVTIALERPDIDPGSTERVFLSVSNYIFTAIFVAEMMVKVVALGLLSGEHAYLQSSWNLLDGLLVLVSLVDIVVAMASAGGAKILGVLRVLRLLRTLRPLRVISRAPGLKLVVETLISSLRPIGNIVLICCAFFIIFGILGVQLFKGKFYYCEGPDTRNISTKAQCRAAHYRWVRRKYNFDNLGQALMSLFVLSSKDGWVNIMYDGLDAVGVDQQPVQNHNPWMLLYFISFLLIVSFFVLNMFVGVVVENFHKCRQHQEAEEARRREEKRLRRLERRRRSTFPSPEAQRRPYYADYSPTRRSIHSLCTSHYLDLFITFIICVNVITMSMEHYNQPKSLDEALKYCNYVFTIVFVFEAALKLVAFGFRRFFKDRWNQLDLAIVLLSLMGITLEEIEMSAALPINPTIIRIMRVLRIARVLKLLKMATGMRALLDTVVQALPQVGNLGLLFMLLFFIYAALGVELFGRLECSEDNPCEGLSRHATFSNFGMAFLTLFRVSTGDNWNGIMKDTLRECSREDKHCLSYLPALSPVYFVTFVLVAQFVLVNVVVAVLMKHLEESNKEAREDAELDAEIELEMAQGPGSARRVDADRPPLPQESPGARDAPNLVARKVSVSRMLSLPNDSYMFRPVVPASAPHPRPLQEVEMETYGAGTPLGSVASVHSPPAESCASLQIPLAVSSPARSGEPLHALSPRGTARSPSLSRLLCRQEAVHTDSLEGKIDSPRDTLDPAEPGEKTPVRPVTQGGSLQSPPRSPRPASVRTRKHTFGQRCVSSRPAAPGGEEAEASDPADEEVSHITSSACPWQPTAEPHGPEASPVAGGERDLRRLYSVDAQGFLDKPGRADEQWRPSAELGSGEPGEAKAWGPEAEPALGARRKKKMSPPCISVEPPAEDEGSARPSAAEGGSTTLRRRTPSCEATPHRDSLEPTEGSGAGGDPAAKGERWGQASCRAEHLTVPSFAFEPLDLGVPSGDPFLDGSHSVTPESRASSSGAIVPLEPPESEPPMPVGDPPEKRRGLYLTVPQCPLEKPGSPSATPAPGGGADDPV

On to `COC(=O)C1=C(C)NC(C)=C(C(=O)OC2CCCN(Cc3ccccc3)C2)C1c1cccc([N+](=O)[O-])c1` (stereo not shown) [benidipine], for which, in the series on Cav1.2 [1], the “higher potency compared to nifedipine” value is 10 fold.
Broadly, the IC50 is the point on the concentration scale where inhibition reaches its midpoint. As for `CC(C)(C)CCN1C[C@@H]2C(CNC(=O)c3cc(Cl)cc(Cl)c3)[C@@H]2C1` (stereo partly shown) [ML218, ML218 hydrochloride], the IC50 against CaV1.4 [2] (CaV1.4 WT) is 2.1 ± 0.51 µM; at CaV1.4 M1426A it was 15 ± 2.9 µM; against CaV1.4 T1007Y (CaV1.4 T1007Y) it was ~20 µM and 20 µM; in the series with CaV3 channels, < 500 nM; against CaV1.4 M1004A it was 310 ± 190 µM; at CaV1.4 M1129A, 450 ± 160 nM. For the same molecule, the IC50 against CaV1.2 [3] is ~37 µM and 37 µM; against CaV1.2 V1063M, 120 ± 60 µM; on CaV3.2 (setting [6]) it was 23.7 ± 2.5 nM; against CaV3.2 (CaV3.2 ICa), ~24 nM.
In general, inhibition refers to how much of the control response was suppressed. Consider `COC(=O)C1=C(C)NC(C)=C(C(=O)OC(C)C)C1c1cccc2nonc12` (stereo not shown) [isradipine], for which the inhibition at 1 µM at CaV1.4 [2] (HEK-293T, read-out: inhibition of ICa amplitude) is ~78%; at CaV1.4 T1007Y (HEK-293T, read-out: inhibition of ICa) it was ~17%. The “increase in the extent of block on shifting Vhold from −90 mV to −50 mV” value with Cav1.4 [4] is recorded as ~ 80%.
With `CC(C)(C)NC(=O)CN1CCC(CNC(=O)c2cc(F)cc(Cl)c2)CC1` [Z944], the Gmax at CaV1.4 [2] (setting [7]) is given as 0.0845 ± 0.0387 nS/pF; on CaV3.2 (CaV3.2, drug at 100 nM, Boltzmann fit of I-V, mean ± SEM or median), 0.55 ± 0.13 nS/pF. Also, the Vh is -6.10 ± 1.54 mV at CaV1.4 [2] (setting [7]) and -33.47 ± 3.65 mV at CaV3.2 (setting [8]). In addition, the Vrev at CaV1.4 [2] (setting [7]) amounted to 60.73 ± 4.72 mV; at CaV3.2 (CaV3.2, drug at 100 nM), 42.96 ± 1.86 mV. Also, the results for the k at CaV1.4 [2] (setting [7]) and on CaV3.2 (setting [8]) were 8.89 ± 0.50 mV and 6.75^† mV, respectively. Moreover, the “Hill Slope” value at CaV1.4 [2] (CaV1.4 WT, dose-response fit) is listed as 0.22 ± 0.04; on CaV3.2 (CaV3.2, dose-response fit) it was 0.82 ± 0.10. Further, the IC50 is 31.5 ± 21 µM at CaV1.4 [2] (CaV1.4 WT), 260 ± 40 nM against CaV3.2 (setting [6]) and ~265 nM at CaV3.2 (CaV3.2 ICa). Besides, the “IC50 for Cav1.4 higher than that for Cav3.2” value at CaV1.4 [2] (Cav1.4 versus Cav3.2) was ~ 100 fold. Also, the “effect on amplitude of Cav1.4 ICa” value in series [5] is “increased the amplitude”. Further, the “affinity for CaV3 subtypes higher than for CaV2.2 and CaV1.2” value with three CaV3 subtypes is 70-100 times. Also, the “inhibition of the peak ICa amplitude” value at CaV3.2 (CaV3.2, drug at 100 nM) is reported as ~ 40%.

The values are drawn from PMC13080778 (The Journal of general physiology, 2026).
